Laboratory results from ChEMBL document CHEMBL1125418, “Antimycobacterial activity of a series of pyrazinoic acid esters” (1992).
≈ marks a conversion by molar mass, not a printed value.

How the values were obtained:
Type in all cases: functional
[1] = test system: Mycobacterium tuberculosis variant bovis; test: In vitro activity against Mycobacterium. tuberculosis (strain type-ATCC 27289).at pH 6.6
How it was run: (§1)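 Twofold serial dilutions (200–3.12 µg/mL) in 7H10 agar with 10% OADC enrichment at pH 6.6, in compartmented plates. Plates were stored at 4 °C and used within 24–48 h. A no-drug compartment served as control for each isolate. Plates were incubated for 4 weeks at 37 °C. MIC was the lowest concentration giving 99% (2 log) growth inhibition.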

[2] = test system: Mycobacterium tuberculosis variant bovis; test: In vitro activity against Mycobacterium. tuberculosis (strain type-ATCC 27289).at pH 5.8
How it was run: (§2)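 Middlebrook 7H10 agar plus 10% OADC at pH 5.8 in compartmented plates, with serial twofold dilutions from 200 to 3.12 µg/mL. Plates were prepared 24–48 h before use and stored at 4 °C. A drug-free compartment was included per isolate. Incubation was 37 °C for 4 weeks. MIC was the lowest level producing 99% (2 log) inhibition of growth.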

[3] = test system: Mycobacterium tuberculosis variant bovis; test: In vitro activity against Mycobacterium. tuberculosis (strain type-ATCC 27289)at pH 5.8.; how it was run: as §2
[4] = test system: Mycobacterium tuberculosis variant bovis; test: In vitro inhibitory activity against Mycobacterium tuberculosis (strain type-ATCC 27289). at pH 6.6; how it was run: as §1
[5] = test system: Mycobacterium tuberculosis variant bovis; test: In vitro inhibitory activity against Mycobacterium tuberculosis (strain type-ATCC 27289). at pH 5.8; how it was run: as §2
[6] = test system: Mycobacterium tuberculosis variant bovis; test: In vitro activity against Mycobacterium. tuberculosis (strain type-ATCC 27289). at pH 6.6; how it was run: as §1
[7] = test system: Mycobacterium tuberculosis variant bovis; test: In vitro activity against Mycobacterium. tuberculosis (strain type-ATCC 27289)at pH 6.6; how it was run: as §1
[8] = test system: Mycobacterium tuberculosis variant bovis; test: In vitro inhibitory activity against Mycobacterium. tuberculosis (strain type-ATCC 27289).at pH 6.6; how it was run: as §1
[9] = test system: Mycobacterium tuberculosis variant bovis; test: In vitro inhibitory activity against Mycobacterium. tuberculosis (strain type-ATCC 27289).at pH 5.8; how it was run: as §2
[10] = test system: Mycobacterium tuberculosis variant bovis; test: In vitro inhibitory activity against Mycobacterium tuberculosis (strain type-ATCC 27289) at pH 5.8.; how it was run: as §2

| SMILES | MIC [1] [µg/mL] | MIC [2] [µg/mL] | other results |
| --- | --- | --- | --- |
| CC(C)(C)c1ccc(OC(=O)c2cnccn2)cc1 | 200 (≈ 780 µM) | 25 (≈ 97.5 µM) | – |
| O=C(OCCCl)c1cnccn1 | – | – | MIC [3]: 6.25 µg/mL (≈ 33.5 µM) |
| CN(C)CCOC(=O)c1cnccn1 | – | – | MIC [4]: 200 µg/mL (≈ 1020 µM); MIC [5]: 12.5 µg/mL (≈ 64 µM) |
| O=C(OCC(F)(F)F)c1cnccn1 | – | 25 (≈ 121 µM) | MIC [6]: > 200 µg/mL |
| Cc1ccc(OC(=O)c2cnccn2)cc1 | 50 (≈ 233 µM) | 6.25 (≈ 29.2 µM) | – |
| O=C(Oc1ccc([N+](=O)[O-])cc1)c1cnccn1 | 100 (≈ 408 µM) | 3.12 (≈ 12.7 µM) | – |
| CCCOC(=O)c1cnccn1 | 25 (≈ 150 µM) | 6.25 (≈ 37.6 µM) | – |
| O=C(Oc1c(F)c(F)c(F)c(F)c1F)c1cnccn1 | – | 12.5 (≈ 43.1 µM) | MIC [7]: 100 µg/mL (≈ 345 µM) |
| C=CCOC(=O)c1cnccn1 | 200 (≈ 1220 µM) | < 3.12 | – |
| O=C(Oc1ccc(-c2ccccc2)cc1)c1cnccn1 | 100 (≈ 362 µM) | 25 (≈ 90.5 µM) | – |
| O=C(OCCBr)c1cnccn1 | > 200 | – | – |
| O=C(OC(C(F)(F)F)C(F)(F)F)c1cnccn1 | – | > 200 | – |
| NC(=O)c1cnccn1 [PYRAZINAMIDE] | – | – | MIC [8]: > 200 µg/mL; MIC [9]: > 200 µg/mL |
| O=C(O)c1cnccn1 [PYRAZINOIC ACID] | – | – | MIC [4]: > 200 µg/mL; MIC [10]: 100 µg/mL (≈ 806 µM) |
